For orientation: inhibition means the change of the read-out against control, counted positive when it falls. In general, pIC50 refers to the IC50 on a negative log10 scale, so that one unit is a factor of ten. A low value points to a large IC50.

The test system of experiment [1] is Epidermal growth factor receptor (Homo sapiens), P00533 [L858R,T790M,C797S]. Description: Covalent binding affinity to recombinant EGFR L858R/T790M/C797S triple mutant (unknown origin) assessed as Lys745 sulfonylation in tryptic digested peptide IPVAIK745ELR at enzyme:compound molar concentration ratio of 1:5 incubated for 1 hr and measured following tryptic digestion by isotopic profiling analysis. In a few lines: (§1)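 Recombinant triple-mutant EGFR co-incubated with inhibitor at 1:5 molar ratio for 1 h in Kinase Buffer A (50 mM HEPES pH 7.5, 10 mM MgCl2, 1 mM EGTA, 0.01% Brij-35); DMSO vehicle control. Reduced with DTT (15 min, 60°C), alkylated with iodoacetamide, trypsin-digested overnight at 37°C (1:10 trypsin:protein), C18 cleanup, analysed by LC-HRMS in ESI positive mode.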

The target of experiment [2] is RAC-beta serine/threonine-protein kinase (Homo sapiens) (UniProt P31751). Kind of experiment: Inhibition of His-tagged full length human recombinant AKT2 expressed in baculovirus expression system at 1 uM by Z'-LYTE assay. Summed up:
(§2)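 Z'-LYTE FRET kinase panel; phosphorylation of a reference peptide measured with ATP at each enzyme's Km. Compounds tested in 1% DMSO at 0.1 and/or 1 μM. Values are means of two independent experiments with standard deviations.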

In experiment [3] the target is AMP-activated protein kinase, AMPK (Homo sapiens) (UniProt P54646+O43741+P54619+Q9UGJ0+Q9Y478+Q13131+Q9UGI9). Kind of experiment: Inhibition of human recombinant AMPK at 1 uM by Z'-LYTE assay. It counts as protein-complex assay. Summed up: as §2
In experiment [4] the test system is Epidermal growth factor receptor (Homo sapiens), P00533 [L858R,T790M,C797S]. Kind of experiment: Covalent binding affinity to recombinant EGFR L858R/T790M/C797S triple mutant (unknown origin) assessed as Lys745 sulfonylation in tryptic digested peptide IPVAIK745ELR at enzyme:compound molar concentration ratio of 1:5 incubated for 1 hr and measured following tryptic digestion by LC-HRMS analysis. In a few lines:
as §1

Experiment [5] deals with Cyclin-dependent kinase 5 (Homo sapiens) (UniProt Q00535). Description: Inhibition of GST/His-tagged human full length recombinant CDK5 expressed in baculovirus expression system at 1 uM by Z'-LYTE assay. Summed up: as §2
Experiment [6] concerns the target Epidermal growth factor receptor (Homo sapiens, UniProt P00533). The format is ADME.
Experiment [7] has as its target Fibroblast growth factor receptor 4 (Homo sapiens) (UniProt P22455). Kind of experiment: Inhibition of His-tagged human recombinant FGFR4 ([…] residues) expressed in baculovirus expression system at 1 uM by Z'-LYTE assay. Summed up: as §2
Experiment [8] addresses T1, Inhibitor of nuclear factor kappa-B kinase subunit beta (Homo sapiens) (UniProt O14920).
T1 sequence (whole entry): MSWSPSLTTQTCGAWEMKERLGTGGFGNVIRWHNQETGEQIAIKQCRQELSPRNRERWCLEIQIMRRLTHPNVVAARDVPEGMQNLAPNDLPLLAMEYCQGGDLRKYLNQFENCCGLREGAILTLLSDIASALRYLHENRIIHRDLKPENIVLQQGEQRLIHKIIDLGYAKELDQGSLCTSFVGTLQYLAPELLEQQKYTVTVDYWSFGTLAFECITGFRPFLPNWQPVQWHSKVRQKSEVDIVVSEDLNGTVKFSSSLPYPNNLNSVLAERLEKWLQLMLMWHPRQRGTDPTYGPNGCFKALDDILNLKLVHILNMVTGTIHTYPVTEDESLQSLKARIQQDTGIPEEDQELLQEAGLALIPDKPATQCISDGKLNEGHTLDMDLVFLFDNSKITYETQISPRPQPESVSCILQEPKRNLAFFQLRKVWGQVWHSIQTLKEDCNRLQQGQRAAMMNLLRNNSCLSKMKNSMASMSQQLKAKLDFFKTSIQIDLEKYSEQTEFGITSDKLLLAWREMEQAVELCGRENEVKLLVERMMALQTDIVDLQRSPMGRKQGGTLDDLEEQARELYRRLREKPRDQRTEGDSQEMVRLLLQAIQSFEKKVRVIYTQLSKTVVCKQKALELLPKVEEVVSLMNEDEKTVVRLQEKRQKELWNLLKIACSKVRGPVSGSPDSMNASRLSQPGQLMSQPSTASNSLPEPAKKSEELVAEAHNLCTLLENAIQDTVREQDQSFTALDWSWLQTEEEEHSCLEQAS
Description: Inhibition of GST-tagged human full length recombinant IKKbeta expressed in baculovirus expression system at 1 uM by Z'-LYTE assay. Summed up: as §2

Experiment [9] addresses Epidermal growth factor receptor (Homo sapiens, UniProt P00533, C797S/L858R/T790M). Kind of experiment: Inhibition of EGFR L858R/T790M/C797S triple mutant (unknown origin) using […] preincubated with enzyme and ATP at Km for 3 hrs followed by substrate addition and measured after 1 hr by TR-FRET assay.
In experiment [10] the target is Proto-oncogene tyrosine-protein kinase Src (Homo sapiens) (UniProt P12931). Kind of experiment: Inhibition of C-terminal His-tagged human recombinant SRC expressed in baculovirus expression system at 1 uM by Z'-LYTE assay. In a few lines: as §2
Experiment [11] has as its target Mitogen-activated protein kinase 3 (Homo sapiens) (UniProt P27361). Kind of experiment: Inhibition of GST-tagged human full length recombinant ERK1 expressed in Escherichia coli at 1 uM by Z'-LYTE assay. Summed up: as §2
The target in experiment [12] is Mitogen-activated protein kinase 14 (Homo sapiens) (UniProt Q16539). Kind of experiment: Inhibition of GST-tagged human full length recombinant p38 alpha expressed in Escherichia coli at 100 to 1000 nM by Z'-LYTE assay. The settings on record: dose 100-1000 nM.
In experiment [13] the target is Vascular endothelial growth factor receptor 2 (Homo sapiens) (UniProt P35968). Kind of experiment: Inhibition of His-tagged human recombinant VEGFR2 (789 to 1356 residues) expressed in baculovirus expression system at 100 to 1000 nM by Z'-LYTE assay. The settings on record: dose 100-1000 nM. In a few lines:
as §2

Each structure is given as a SMILES string. pIC50: −log10 of the molar value. Activity calls are given as the source filed them. The calls are words filed in the database; no cut-off is given here.

Chain of Fibroblast growth factor receptor 4 (Homo sapiens) (P22455 22-802 limits assumed): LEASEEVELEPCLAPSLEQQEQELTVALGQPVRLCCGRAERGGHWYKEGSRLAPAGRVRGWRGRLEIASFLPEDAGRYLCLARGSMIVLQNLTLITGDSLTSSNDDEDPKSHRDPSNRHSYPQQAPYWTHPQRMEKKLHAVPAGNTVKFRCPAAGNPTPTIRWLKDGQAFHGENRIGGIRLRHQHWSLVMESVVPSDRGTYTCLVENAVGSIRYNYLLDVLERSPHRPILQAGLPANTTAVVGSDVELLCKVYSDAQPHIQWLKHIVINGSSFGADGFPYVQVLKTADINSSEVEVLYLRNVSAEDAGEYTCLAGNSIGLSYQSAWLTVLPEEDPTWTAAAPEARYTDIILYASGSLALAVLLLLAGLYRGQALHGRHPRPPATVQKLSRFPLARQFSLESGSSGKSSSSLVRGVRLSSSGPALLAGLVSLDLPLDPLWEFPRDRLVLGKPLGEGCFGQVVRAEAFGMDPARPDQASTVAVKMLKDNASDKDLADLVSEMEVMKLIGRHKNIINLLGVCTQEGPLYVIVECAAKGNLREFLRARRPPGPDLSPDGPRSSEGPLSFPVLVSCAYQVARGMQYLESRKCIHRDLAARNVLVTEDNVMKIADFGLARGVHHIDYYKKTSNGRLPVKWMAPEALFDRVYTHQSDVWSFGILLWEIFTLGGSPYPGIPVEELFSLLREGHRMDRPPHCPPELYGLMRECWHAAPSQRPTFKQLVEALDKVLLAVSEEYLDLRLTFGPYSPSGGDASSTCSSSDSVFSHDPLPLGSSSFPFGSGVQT
Chain of RAC-beta serine/threonine-protein kinase (Homo sapiens) (P31751 whole entry): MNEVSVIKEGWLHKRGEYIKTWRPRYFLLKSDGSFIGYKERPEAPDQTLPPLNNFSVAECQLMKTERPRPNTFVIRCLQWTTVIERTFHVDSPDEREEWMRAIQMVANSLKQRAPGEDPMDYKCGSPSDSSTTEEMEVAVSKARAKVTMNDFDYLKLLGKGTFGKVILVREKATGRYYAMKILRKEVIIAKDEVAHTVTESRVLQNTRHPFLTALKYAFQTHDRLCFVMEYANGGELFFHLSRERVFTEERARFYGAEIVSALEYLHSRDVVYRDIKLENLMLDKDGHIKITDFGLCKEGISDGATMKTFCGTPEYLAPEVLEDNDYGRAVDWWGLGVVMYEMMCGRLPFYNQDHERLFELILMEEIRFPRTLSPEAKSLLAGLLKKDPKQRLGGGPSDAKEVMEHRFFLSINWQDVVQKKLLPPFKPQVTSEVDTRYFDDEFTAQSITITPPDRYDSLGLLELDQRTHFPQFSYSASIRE
Chain of Cyclin-dependent kinase 5 (Homo sapiens) (Q00535 whole entry, looked up): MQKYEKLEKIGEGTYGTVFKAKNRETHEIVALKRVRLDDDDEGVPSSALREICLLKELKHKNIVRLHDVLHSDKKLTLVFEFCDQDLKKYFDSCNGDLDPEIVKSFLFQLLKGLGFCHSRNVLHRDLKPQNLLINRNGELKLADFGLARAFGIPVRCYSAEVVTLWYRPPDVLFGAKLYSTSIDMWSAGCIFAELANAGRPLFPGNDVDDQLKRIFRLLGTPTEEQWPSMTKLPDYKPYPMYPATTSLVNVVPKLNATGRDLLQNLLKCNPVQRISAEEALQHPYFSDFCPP
Chain of Mitogen-activated protein kinase 3 (Homo sapiens) (P27361 whole entry): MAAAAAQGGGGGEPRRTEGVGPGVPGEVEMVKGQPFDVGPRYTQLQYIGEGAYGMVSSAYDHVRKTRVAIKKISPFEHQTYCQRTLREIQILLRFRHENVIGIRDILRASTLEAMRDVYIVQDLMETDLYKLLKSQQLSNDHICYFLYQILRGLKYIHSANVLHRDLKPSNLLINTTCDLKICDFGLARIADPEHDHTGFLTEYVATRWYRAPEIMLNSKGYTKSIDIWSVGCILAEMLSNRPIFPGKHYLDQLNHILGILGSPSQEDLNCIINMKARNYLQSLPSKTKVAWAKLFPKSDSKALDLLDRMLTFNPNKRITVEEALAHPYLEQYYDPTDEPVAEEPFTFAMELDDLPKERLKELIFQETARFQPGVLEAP
Chain of Proto-oncogene tyrosine-protein kinase Src (Homo sapiens) (P12931 2-536 limits assumed): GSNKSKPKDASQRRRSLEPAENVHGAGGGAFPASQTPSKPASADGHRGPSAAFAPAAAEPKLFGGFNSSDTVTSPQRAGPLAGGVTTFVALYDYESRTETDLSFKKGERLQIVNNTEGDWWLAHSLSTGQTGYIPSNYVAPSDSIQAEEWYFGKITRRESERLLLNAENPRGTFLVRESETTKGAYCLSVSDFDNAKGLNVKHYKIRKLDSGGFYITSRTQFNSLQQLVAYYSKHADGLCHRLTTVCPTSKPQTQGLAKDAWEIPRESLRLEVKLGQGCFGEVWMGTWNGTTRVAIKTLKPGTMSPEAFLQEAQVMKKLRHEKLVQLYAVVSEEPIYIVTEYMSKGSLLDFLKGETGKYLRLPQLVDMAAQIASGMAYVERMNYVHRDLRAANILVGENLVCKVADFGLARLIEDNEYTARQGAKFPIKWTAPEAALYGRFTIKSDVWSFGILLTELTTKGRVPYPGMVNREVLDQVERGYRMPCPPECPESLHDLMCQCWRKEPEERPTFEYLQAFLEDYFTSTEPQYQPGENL
Chain of Mitogen-activated protein kinase 14 (Homo sapiens) (Q16539 whole entry, the tested form may be a part): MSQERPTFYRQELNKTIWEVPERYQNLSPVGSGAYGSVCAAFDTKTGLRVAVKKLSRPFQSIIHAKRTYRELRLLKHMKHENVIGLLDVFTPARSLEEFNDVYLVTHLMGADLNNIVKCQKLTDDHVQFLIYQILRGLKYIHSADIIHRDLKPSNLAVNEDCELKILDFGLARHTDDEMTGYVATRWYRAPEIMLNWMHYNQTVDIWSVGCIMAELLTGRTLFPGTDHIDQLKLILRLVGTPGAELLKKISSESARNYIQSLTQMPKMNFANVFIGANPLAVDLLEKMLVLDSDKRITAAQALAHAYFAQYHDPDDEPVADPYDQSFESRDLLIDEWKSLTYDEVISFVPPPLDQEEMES
Chain of Vascular endothelial growth factor receptor 2 (Homo sapiens) (P35968 whole entry, the tested form may be a part): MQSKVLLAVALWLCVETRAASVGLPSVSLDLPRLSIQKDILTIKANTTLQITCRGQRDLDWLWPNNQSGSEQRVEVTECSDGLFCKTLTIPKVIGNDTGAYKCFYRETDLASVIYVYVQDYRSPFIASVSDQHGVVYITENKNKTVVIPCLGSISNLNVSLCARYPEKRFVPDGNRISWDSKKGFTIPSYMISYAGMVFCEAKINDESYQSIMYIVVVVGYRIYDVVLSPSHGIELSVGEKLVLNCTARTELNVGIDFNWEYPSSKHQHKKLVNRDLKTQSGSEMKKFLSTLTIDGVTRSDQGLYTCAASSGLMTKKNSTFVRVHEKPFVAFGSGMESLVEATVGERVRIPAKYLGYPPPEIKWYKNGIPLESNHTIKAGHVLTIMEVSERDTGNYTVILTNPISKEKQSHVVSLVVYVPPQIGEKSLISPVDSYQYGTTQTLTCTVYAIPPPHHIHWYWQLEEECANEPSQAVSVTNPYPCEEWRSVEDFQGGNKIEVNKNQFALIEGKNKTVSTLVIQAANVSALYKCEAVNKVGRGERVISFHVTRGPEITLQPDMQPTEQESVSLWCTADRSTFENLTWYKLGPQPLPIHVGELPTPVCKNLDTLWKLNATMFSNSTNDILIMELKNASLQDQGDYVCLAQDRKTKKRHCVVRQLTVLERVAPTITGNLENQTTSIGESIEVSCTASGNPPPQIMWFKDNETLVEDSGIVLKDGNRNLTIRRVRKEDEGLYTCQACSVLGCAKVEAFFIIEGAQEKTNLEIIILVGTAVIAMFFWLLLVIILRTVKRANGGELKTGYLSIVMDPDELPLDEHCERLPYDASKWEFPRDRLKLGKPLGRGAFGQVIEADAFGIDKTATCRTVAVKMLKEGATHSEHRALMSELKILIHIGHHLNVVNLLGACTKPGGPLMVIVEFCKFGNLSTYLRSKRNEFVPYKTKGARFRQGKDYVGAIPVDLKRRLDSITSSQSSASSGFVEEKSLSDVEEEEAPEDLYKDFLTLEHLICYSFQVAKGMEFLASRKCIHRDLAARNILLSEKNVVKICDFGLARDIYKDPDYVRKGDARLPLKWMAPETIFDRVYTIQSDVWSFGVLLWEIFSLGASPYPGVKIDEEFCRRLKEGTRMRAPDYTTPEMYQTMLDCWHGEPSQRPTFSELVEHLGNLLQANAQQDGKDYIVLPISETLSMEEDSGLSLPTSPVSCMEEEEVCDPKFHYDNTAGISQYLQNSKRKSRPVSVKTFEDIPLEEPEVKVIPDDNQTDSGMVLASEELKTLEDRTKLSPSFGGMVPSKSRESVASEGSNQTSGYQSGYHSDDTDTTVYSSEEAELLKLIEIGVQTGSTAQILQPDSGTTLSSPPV

Take `COc1cc(N2CCN(C(C)=O)CC2)ccc1Nc1ncc(Cl)c(Nc2ccc(NCc3ccc(S(=O)(=O)F)cc3)cc2)n1`: the result in experiment [1] and in experiment [4] was Active. Further, the inhibition in experiment [2] was 90%; in experiment [3], 100%; in experiment [5], 90%; in [7] it was under 25%; in [8] it was under 25%; in [10], 100%. In experiment [11], the inhibition was under 25%. Further, the pIC50 was 6.68 in [6] and 8.55 in [9].
As for `C#CCNC(=O)c1cc(Nc2cc(C3CC3)[nH]n2)nc(N2CCN(Cc3ccc(S(=O)(=O)F)cc3)CC2)n1`, the inhibition result in experiment [12] and in experiment [13] was “inactive” each time.

The values are drawn from ChEMBL document CHEMBL4828755, “A sulfonyl fluoride derivative inhibits EGFRL858R/T790M/C797S by covalent modification of the catalytic lysine” (Eur J Med Chem, 2021).
